Results: ChEMBL document CHEMBL5724801, “EUbOPEN Chemogenomics Library - Multiplex” (2024)
Several values for one entry are separate records, joined by “and”; a condition that tells them apart may be missing. Equal entries are not always repeated.

Tested on: Fibroblast
Assay: Multiplex assay against human fibroblast
Format: toxicity, cell-based
Summary of the method: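 Four dyes were applied at seeding to live cells: Hoechst33342, BioTracker Green Microtubule Cytoskeleton Dye, MitoTracker Red and Annexin V Alexa Fluor 680. Imaging after compound addition used a CQ1 microscope at 37°C and 5% CO2. CellPathfinder machine-learning gating then sorted cells into Hoechst high-intensity objects or normal cells, normal cells into healthy, pyknosed or fragmented nuclei, and pyknosed cells into mitotic or apoptotic, with tubulin, mitochondrial-mass and membrane-permeability phenotypes given as per cents of healthy-nucleus cells.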

[1] = 12 h, 1 µM, compound concentration 1 uM
[2] = 12 h, 10 µM, compound concentration 10 uM
[3] = 24 h, 1 µM, compound concentration 1 uM
[4] = 24 h, 10 µM, compound concentration 10 uM
[5] = 48 h, 1 µM, compound concentration 1 uM
[6] = 48 h, 10 µM, compound concentration 10 uM

## CCCN1CCC[C@@H]2Cc3n[nH]cc3C[C@H]21.Cl [QUINPIROLE HYDROCHLORIDE]
[1]
  Population Apoptotic (%): 45% and 52%
  Population Fragmented Nuclei (%): 14% and 22%
  Population Healthy Nuclei (%): 65% and 60%
  Population Hoechst High Intensity Objects (%): 2% and 6%
  Population Membrane Permeable-Phenotype (%): 0% and 7%
  Population Mitochondria Different-Phenotype (%): 3% and 6%
  Population Mitotic Cells (%): 54% and 47%
  Population Normal (%): 97% and 93%
  Population Pyknosed Nuclei (%): 20% and 17%
  Population Tubulin-Different-Phenotype (%): 17% and 50%
  Total Cell Count: 156 and 139
[2]
  Population Apoptotic (%): 58% and 45%
  Population Fragmented Nuclei (%): 16% and 23%
  Population Healthy Nuclei (%): 68% and 59%
  Population Hoechst High Intensity Objects (%): 4% and 2%
  Population Membrane Permeable-Phenotype (%): 1% and 10%
  Population Mitochondria Different-Phenotype (%): 6%
  Population Mitotic Cells (%): 41% and 54%
  Population Normal (%): 95% and 97%
  Population Pyknosed Nuclei (%): 15% and 17%
  Population Tubulin-Different-Phenotype (%): 33% and 55%
  Total Cell Count: 115 and 184
[3]
  Population Apoptotic (%): 52% and 34%
  Population Fragmented Nuclei (%): 21% and 28%
  Population Healthy Nuclei (%): 64% and 53%
  Population Hoechst High Intensity Objects (%): 1% and 2%
  Population Membrane Permeable-Phenotype (%): 0% and 1%
  Population Mitochondria Different-Phenotype (%): 2% and 7%
  Population Mitotic Cells (%): 47% and 65%
  Population Normal (%): 98%
  Population Pyknosed Nuclei (%): 13% and 17%
  Total Cell Count: 172 and 150
[4]
  Population Apoptotic (%): 75% and 55%
  Population Fragmented Nuclei (%): 22% and 38%
  Population Healthy Nuclei (%): 67% and 51%
  Population Hoechst High Intensity Objects (%): 2% and 1%
  Population Membrane Permeable-Phenotype (%): 0% and 7%
  Population Mitochondria Different-Phenotype (%): 7% and 3%
  Population Mitotic Cells (%): 25% and 45%
  Population Normal (%): 97% and 98%
  Population Pyknosed Nuclei (%): 10% and 9%
  Population Tubulin-Different-Phenotype (%): 32% and 39%
  Total Cell Count: 119 and 209
[5]
  Population Apoptotic (%): 68% and 38%
  Population Fragmented Nuclei (%): 23% and 37%
  Population Healthy Nuclei (%): 62% and 53%
  Population Hoechst High Intensity Objects (%): 3% and 1%
  Population Membrane Permeable-Phenotype (%): 0% and 8%
  Population Mitochondria Different-Phenotype (%): 3% and 4%
  Population Mitotic Cells (%): 32% and 61%
  Population Normal (%): 96% and 98%
  Population Pyknosed Nuclei (%): 14% and 8%
  Population Tubulin-Different-Phenotype (%): 21% and 42%
  Total Cell Count: 175 and 157
[6]
  Population Apoptotic (%): 53% and 46%
  Population Fragmented Nuclei (%): 23% and 43%
  Population Healthy Nuclei (%): 65% and 48%
  Population Hoechst High Intensity Objects (%): 1% and 3%
  Population Membrane Permeable-Phenotype (%): 2%
  Population Mitochondria Different-Phenotype (%): 6% and 4%
  Population Mitotic Cells (%): 46% and 53%
  Population Normal (%): 98% and 96%
  Population Pyknosed Nuclei (%): 11% and 8%
  Population Tubulin-Different-Phenotype (%): 31% and 48%
  Total Cell Count: 119 and 192
